Each structure is given as a SMILES string. Calls of active or inactive are those of the source. Some results are limits rather than exact numbers.

The test system of one data set is Plasmodium berghei. Briefly: Antiplasmodial activity against Plasmodium berghei ANKA infected in BALB/c mouse model of malaria assessed as reduction in parasitemia at 100 mg/kg/day, ip for 2 days by Giemsa staining based flow cytometry analysis. Format: functional, organism-based. The conditions noted are these: time 2.0 day. The method, boiled down: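 Female BALB/c mice, 8-12 weeks, infected ip with 1 × 10⁵ P. berghei ANKA-infected erythrocytes. Once parasitemia reached 0.4-1.5% (5 mice per group), 100 mg/kg was given ip in 150 mM NaCl containing 20.9% v/v DMSO; second dose at 24 h. Daily tail-bleed parasitemia was read by Giemsa-stained thin smear or by flow cytometry (JC-1, Hoechst 33342, anti-CD45/CD71/TER119).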
In general terms: A flow cytometer gives signals particle by particle.

A short description of data set [1]: Antiproliferative activity against human HFF cells assessed as cell proliferation at 100 uM incubated for 3 to 4 days in presence of 1 uM pantothenate by SYBR assay.
Data set [2] in a line: Selectivity index, ratio of IC50 for human HFF cells to IC50 for Plasmodium falciparum in presence of 1 uM pantothenate. Format: toxicity. Conditions: HFF cells versus Plasmodium falciparum, read-out: Ratio IC50. Put shortly:
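HFF cells grown 3-4 days in RPMI 1640 with 10% bovine calf serum and antibiotics, with compound up to 200 μM; SYBR Safe-based read-out. Selectivity index = HFF IC50 divided by P. falciparum IC50 at 1 μM pantothenate. Where HFF inhibition stayed below 50%, 200 μM (or 100 μM) was used as the HFF value to set limits.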

Data set [3] is described as follows: Metabolic stability in human liver microsomes assessed as half life at 1 uM in presence or absence of NADPH regenerating system by LC-MS analysis. Type of data set: ADME, Microsome. The method, boiled down:
(§1)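 Stability in mouse or human liver microsomes was measured with and without an NADPH-regenerating system, giving in vitro t1/2 and intrinsic clearance in μL/min/mg protein.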
Background: Liver microsomes are vesicles of endoplasmic reticulum, rich in cytochrome P450 enzymes.

Data set [4] relates to Plasmodium falciparum. Kind of data set: Antiplasmodial activity against ring stage Plasmodium falciparum 3D7 infected in human erythrocytes assessed as inhibition of parasite growth incubated for 10 hrs by SYBR Green I dye based fluorescence assay. Format: functional, organism-based. The conditions noted are these: Erythrocyte. The method, boiled down:
(§2)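 Triple-sorbitol-synchronized 3D7 ring-stage cultures at 0.5% parasitemia and 1% hematocrit were exposed to compound at ten concentrations at 37 °C in 96% N₂, 3% CO₂, 1% O₂. After 5, 10, 24 or 48 h, cells were washed three times and resuspended without compound. Total culture time 96 h, then SYBR Safe fluorescence. Three experiments in triplicate.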

Data set [5] has as its system Plasmodium falciparum. Kind of data set: Antiplasmodial activity against ring stage Plasmodium falciparum 3D7 infected in human erythrocytes assessed as inhibition of parasite growth incubated for 96 hrs in presence of 100 uM pantothenate by SYBR Green I dye based fluorescence assay. Type of data set: functional, organism-based. The conditions noted are these: 3D7, Erythrocyte. Put shortly:
(§3)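 P. falciparum 3D7 ring stages at 0.5% parasitemia and 1% hematocrit in Albumax II medium. Where specified, 100 μM sodium pantothenate was added. Incubation 96 h, then freeze-thaw and SYBR Safe lysis-buffer fluorescence. Chloroquine 0.25-25 μM served as zero-proliferation control. Experiments in triplicate; 100 μM pantothenate data from two experiments.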

Data set [6] can be described thus: Drug degradation in mouse liver microsomes in presence of NADPH after 60 mins. Conditions: 1 h. Type of data set: ADME, Microsome. Put shortly:
(§4)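 Degradation in mouse or human liver microsomes was followed over 60 min, with and without an NADPH-regenerating system.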

The nature of data set [7]: Metabolic stability in mouse liver microsomes assessed as half life at 1 uM in presence or absence of NADPH regenerating system by LC-MS analysis. Type of data set: ADME, Microsome. Put shortly: as §1
The test system of data set [8] is Plasmodium falciparum. Kind of data set: Antiplasmodial activity against ring stage Plasmodium falciparum 3D7 infected in human erythrocytes assessed as inhibition of parasite growth at 100 uM pretreated with compound followed by parasite infection by SYBR Green I dye based fluorescence assay. Type of data set: functional, organism-based. Conditions: Erythrocyte.

Data set [9] in a line: Drug concentration in BALB/c mouse plasma at 100 mg/kg/day, ip measured after 1 day. Format: ADME, organism-based. The conditions noted are these: whole blood, in the assay text read “whole blood” for “plasma”. The method, boiled down:
(§5)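 Dosing was 100 mg/kg ip in P. berghei-infected female BALB/c mice, repeated at 24 h. 10 μL tail whole blood was sampled by microsampling device at 3 h, at ~24 h (before the second dose) and at 48 h. Samples were extracted with 80% acetonitrile using diazepam as internal standard and quantified by LC-MS MRM against a spiked-blood standard curve of 5 ng/mL-20 μg/mL. LLQ was 16 or 17 nM. Mean of five mice.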

The subject of data set [10] is Plasmodium falciparum. Briefly: Antiplasmodial activity against ring stage Plasmodium falciparum 3D7 infected in human erythrocytes assessed as inhibition of parasite growth incubated for 96 hrs in presence of 1 uM pantothenate by SYBR Green I dye based fluorescence assay. Type of data set: functional, organism-based. Conditions: 3D7, Erythrocyte. The method, boiled down:
as §3

A short description of data set [11]: Drug concentration in BALB/c mouse plasma at 100 mg/kg/day, ip measured after 2 days. Format: ADME, organism-based. Conditions: whole blood, in the assay text read “whole blood” for “plasma”. Put shortly:
as §5

A short description of data set [12]: Metabolic stability in mouse liver microsomes assessed as intrinsic clearance at 1 uM in presence or absence of NADPH regenerating system measured per mg protein by LC-MS analysis. Format: ADME, Microsome. Conditions: read-out: CLH. Put shortly: as §1
The subject of another data set is Plasmodium knowlesi. Briefly: Antiplasmodial activity against Plasmodium knowlesi infected in human erythrocytes assessed as inhibition of parasite growth incubated for 72 hrs in presence of 1 uM pantothenate by SYBR Green I dye based fluorescence assay. The conditions noted are these: Erythrocyte. Type of data set: functional, organism-based.
Data set [13] in a line: Apparent permeability of the compound across apical to basolateral side in human Caco-2 cells at 20 uM. On the technique in general: Passage across Caco-2 layers is used to estimate intestinal permeability.
Data set [14] can be described thus: Drug concentration in BALB/c mouse plasma at 100 mg/kg/day, ip measured after 3 hrs. Format: ADME, organism-based. The conditions noted are these: whole blood, in the assay text read “whole blood” for “plasma”. The method, boiled down:
as §5

The nature of data set [15]: Metabolic stability in human liver microsomes assessed as intrinsic clearance at 1 uM in presence of absence of NADPH regenerating system measured per mg protein by LC-MS analysis. Type of data set: ADME, Microsome. The conditions noted are these: read-out: CLH. The method, boiled down: as §1
A short description of data set [16]: Drug degradation in mouse liver microsomes in absence of NADPH after 60 mins. Format: ADME, Microsome. Conditions: read-out: Drug degradation. The method, boiled down: as §4
For data set [17], the system named is Plasmodium falciparum. Briefly: Antiplasmodial activity against ring stage Plasmodium falciparum 3D7 infected in human erythrocytes assessed as inhibition of parasite growth incubated for 24 hrs by SYBR Green I dye based fluorescence assay. Format: functional, organism-based. The conditions noted are these: Erythrocyte. The method, boiled down: as §2
Data set [18] concerns Plasmodium falciparum. Briefly: Antiplasmodial activity against ring stage Plasmodium falciparum 3D7 infected in human erythrocytes assessed as inhibition of parasite growth incubated for 48 hrs by SYBR Green I dye based fluorescence assay. The conditions noted are these: Erythrocyte. Format: functional, organism-based. The method, boiled down: as §2
The nature of data set [19]: Antiproliferative activity against human HFF cells assessed as cell proliferation at 200 uM incubated for 3 to 4 days in presence of 1 uM pantothenate by SYBR assay.
Data set [20] has as its system Plasmodium falciparum. Briefly: Antiplasmodial activity against ring stage Plasmodium falciparum NF54 infected in human erythrocytes assessed as inhibition of parasite growth incubated for 72 hrs in presence of pantothenate by SYBR Green dye based fluorescence assay. Format: functional, organism-based. The conditions noted are these: NF54, Erythrocyte.

The term half-life denotes the time needed for the level to fall by half in the phase considered. The IC50 is the concentration that inhibits the measured activity by half. As usually defined, the Papp A→B is how fast a substance crosses the layer from the apical side. Turning to `CCCCCc1cc(CNC(=O)[C@H](O)C(C)(C)CO)no1`, the result in the data set on Plasmodium berghei, in the data set with Plasmodium falciparum [4] and in the data set on Plasmodium falciparum [8] was inactive. Moreover, the proliferation at 100 µM in data set [1] was determined as 104%. Moreover, the selectivity ratio at 1 µM in data set [2] was > 1200. Further, the half-life at 1 µM worked out at 2.53 h in data set [3] and 0.55 h in data set [7]. Further, the IC50 in the data set on Plasmodium falciparum [5] is > 1000 nM; in the data set on Plasmodium falciparum [10] it was 160 nM; in the data set with Plasmodium knowlesi it was 6.1 nM. For the same molecule, the Stabilty result in [6] was “Unstable”. Besides, the concentration at 24 h in data set [9] was < 17 nM. Further, in [11], the concentration at 48 h is < 17 nM. Further, the figures for the microsomal CLint at 1 µM in [12] and in data set [15] were 53 µL/min/mg and 11 µL/min/mg, respectively. Besides, in data set [13], the Papp A→B at 20 µM was 55 ×10⁻⁶ cm/s. In data set [14], this molecule displayed a concentration at 3 h of 72 nM. Also, the metabolised at 1 h in data set [16] was 20%. Also, the result with Plasmodium falciparum [17] and with Plasmodium falciparum [18] was Active. Further, the proliferation at 200 µM in data set [19] came out at 71%.

For `CCCCCC(=O)NCCNC(=O)[C@H](O)C(C)(C)CO`, the IC50 with Plasmodium falciparum [20] came out at 630 nM.

The values above are taken from ChEMBL document CHEMBL4808174, “Exploring Heteroaromatic Rings as a Replacement for the Labile Amide of Antiplasmodial Pantothenamides” (J Med Chem, 2021).
